Data set [1] is described as follows: Inhibition of Plasmodium falciparum recombinant HGPRT expressed in Escherichia coli using Prib-PP as substrate by spectrophotometric assay in presence of guanine. The method in brief:
(§1)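 Continuous spectrophotometric assay at 25 °C in 0.1 M Tris-HCl, 10 mM MgCl₂, pH 7.4. PRib-PP is the variable substrate. Guanine is held fixed at a saturating 60 μM. Values are apparent Ki, since only one concentration of the second substrate was used. Each was calculated from Km(app) = Km(1 + [I]/Ki(app)).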

A short description of data set [2]: Inhibition of Plasmodium vivax HGPRT using Prib-PP as substrate by spectrophotometric assay in presence of guanine. The method in brief: as §1
For data set [3], the target named is T1, Hypoxanthine-guanine phosphoribosyltransferase (Homo sapiens, UniProt P00492).
T1 sequence (P00492 whole entry): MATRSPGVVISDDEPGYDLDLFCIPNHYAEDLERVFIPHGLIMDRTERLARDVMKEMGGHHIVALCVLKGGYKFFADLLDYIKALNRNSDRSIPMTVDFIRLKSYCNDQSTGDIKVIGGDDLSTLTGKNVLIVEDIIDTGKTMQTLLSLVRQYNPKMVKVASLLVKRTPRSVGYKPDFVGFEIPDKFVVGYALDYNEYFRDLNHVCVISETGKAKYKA
Description: Inhibition of human HGPRT using Prib-PP as substrate by spectrophotometric assay in presence of guanine. An outline of the steps: as §1

The next data set has as its system HL-60. In words: Cytostatic activity against human HL60 cells. The data set is classed as ADME, cell-based.
A short description of data set [4]: Cytotoxicity against cat CRFK cells. The data set is classed as cell-based, Felis catus.
A short description of data set [5]: Cytotoxicity against human HEL cells. The data set is classed as cell-based.
For another data set, the system named is CCRF-CEM. Description: Cytostatic activity against human CCRF-CEM cells. It counts as ADME, cell-based.
Data set [6] is described as follows: Cytostatic activity against human HeLaS3 cells. It counts as ADME, cell-based. The settings on record: hela s3.
A short description of data set [7]: Cytotoxicity african green monkey Vero cells. It counts as cell-based. As to conditions: chlorocebus sabaeus.
For another data set, the system named is L1210. Description: Cytostatic activity against mouse L1210 cells. It counts as ADME, cell-based.

For orientation: Ki means a dissociation constant, usually derived from enzyme kinetics or from competition with a known ligand. By CC50 is commonly meant the concentration giving 50% cytotoxicity.

In the case of `N#CCCN(CCn1cnc2c(=O)[nH]c(N)nc21)CCP(=O)(O)O`, the results for the Ki in data set [1], in data set [2] and in data set [3] were 200 nM, 300 nM and 70 nM, respectively. Moreover, the Activity result (with HL-60; with CCRF-CEM; in [6]; in the data set on L1210) was “Non-toxic” in each case. Moreover, the CC50 in data set [4], in data set [5] and in data set [7] was above 100 µg/mL in each case.
As for `COC(=O)CCCN(CCn1cnc2c(=O)[nH]c(N)nc21)CCP(=O)(O)O`, the Ki was 1300 nM in data set [1], above 200000 nM in data set [2] and 100 nM in data set [3]. For the same compound, the Activity result (in the data set on HL-60; in the data set with CCRF-CEM; in data set [6]; in the data set on L1210) was “Non-toxic” in each case. Further, the CC50 in [4], in data set [5] and in data set [7] was above 100 µg/mL each time.
As for `N#CCCN(CCn1cnc2c(=O)[nH]cnc21)CCP(=O)(O)O`, the Ki came to 200 nM in data set [1], 700 nM in data set [2] and 2400 nM in data set [3]. For the same compound, the Activity entry (in the data set on HL-60; in the data set on CCRF-CEM; in data set [6]; in the data set with L1210) was “Non-toxic” in each case. For the same compound, the CC50 in [4], in data set [5] and in data set [7] was above 100 µg/mL throughout.
Take `O=C(O)CCN(CCn1cnc2c(=O)[nH]cnc21)CCP(=O)(O)O`: the Ki in [1] is 400 nM; in data set [2] it was 41000 nM; in [3], above 240000 nM. The Activity result (with HL-60; with CCRF-CEM; in data set [6]; in the data set with L1210) was “Non-toxic” in each case. Moreover, the CC50 in data set [4], in data set [5] and in data set [7] was above 100 µg/mL each time.
In the case of `Nc1nc2c(ncn2CCN(CCP(=O)(O)O)CCP(=O)(O)O)c(=O)[nH]1`, the values for the Ki in data set [1], in data set [2] and in [3] were 300 nM, 900 nM and 200 nM, respectively. The Activity entry (in the data set with HL-60; in the data set with CCRF-CEM; in data set [6]; in the data set with L1210) was “Non-toxic” in each case. The CC50 in data set [4], in [5] and in data set [7] was above 100 µg/mL each time.
Regarding `COC(=O)CCN(CCn1cnc2c(=O)[nH]cnc21)CCP(=O)(O)O`, the Ki in data set [1] is 100 nM; in data set [2], 21000 nM; in [3], above 200000 nM. Also, the Activity result (in the data set on HL-60; in the data set on CCRF-CEM; in data set [6]; in the data set on L1210) was “Non-toxic” throughout. In addition, the 50% cytotoxic concentration (CC50) in [4], in data set [5] and in data set [7] was above 100 µg/mL each time.
`Nc1nc2c(ncn2CCN(CCP(=O)(O)O)CC(=O)O)c(=O)[nH]1`: the results for the Ki in data set [1], in [2] and in [3] were 700 nM, 28000 nM and 1400 nM, respectively. For the same compound, the Activity entry (in the data set on HL-60; in the data set with CCRF-CEM; in [6]; in the data set on L1210) was “Non-toxic” in each case. Besides, the CC50 in data set [4], in data set [5] and in [7] was above 100 µg/mL each time.
As for `O=c1[nH]cnc2c1ncn2CCN(CCO)CCP(=O)(O)O`, the results for the Ki in data set [1], in data set [2] and in data set [3] were 2600 nM, 21000 nM and 5500 nM, respectively. Moreover, the Activity entry (in the data set with HL-60; with CCRF-CEM; in [6]; with L1210) was “Non-toxic” throughout. Besides, the CC50 in data set [4], in [5] and in [7] was above 100 µg/mL each time.

The values above are taken from ChEMBL document CHEMBL2150991, “Synthesis of novel N-branched acyclic nucleoside phosphonates as potent and selective inhibitors of human, Plasmodium falciparum and Plasmodium vivax 6-oxopurine phosphoribosyltransferases” (J Med Chem, 2012).
